Reference: ChEMBL document CHEMBL1126679 (J Med Chem, 1993)

Key:
D(2) dopamine receptor [1] = target: D(2) dopamine receptor (Rattus norvegicus, UniProt P61169); assay: Compound was tested for antagonistic activity against D2 receptor from rat striatum, used [3H]raclopride as radioligand; assay type: functional
D(2) dopamine receptor [2] = target: T1, D(2) dopamine receptor (Homo sapiens, UniProt P14416); assay: Intrinsic activity against dopamine D 2 receptor; assay type: functional; settings: Cricetulus griseus
T1 sequence (P14416 whole entry): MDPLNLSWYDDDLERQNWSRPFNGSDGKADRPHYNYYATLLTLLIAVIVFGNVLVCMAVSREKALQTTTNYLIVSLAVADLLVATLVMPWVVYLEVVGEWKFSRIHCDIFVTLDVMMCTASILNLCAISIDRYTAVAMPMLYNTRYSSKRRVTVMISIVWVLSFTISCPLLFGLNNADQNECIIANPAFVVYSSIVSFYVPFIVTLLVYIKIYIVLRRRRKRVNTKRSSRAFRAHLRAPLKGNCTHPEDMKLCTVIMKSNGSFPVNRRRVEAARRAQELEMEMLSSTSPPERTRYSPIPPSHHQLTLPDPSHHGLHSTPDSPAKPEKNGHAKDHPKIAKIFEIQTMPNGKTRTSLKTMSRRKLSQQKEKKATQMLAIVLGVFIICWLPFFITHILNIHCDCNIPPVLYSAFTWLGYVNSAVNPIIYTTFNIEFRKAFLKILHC
In short: (§1)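 Membranes from CHO cells stably transfected with D2 receptor. Low-affinity agonist state affinity came from [3H]raclopride displacement with high GTP, and high-affinity state affinity from [3H]U-86170 displacement without GTP.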

D(2) dopamine receptor [3] = target: T1, D(2) dopamine receptor; assay: Compound was tested for agonistic activity against D2 receptor from cloned CHO cells, used [3H]U-86170 as radioligand; assay type: functional, cell-based, Cricetulus griseus
[4] = Binding affinity against 5-hydroxytryptamine 1A receptor from bovine hippocampus, used [3H]8-OH-DPAT as radioligand
D(2) dopamine receptor [5] = target: T1, D(2) dopamine receptor; assay: Intrinsic activity was Determined; assay type: functional
[6] = Intrinsic activity was 0%of highest possible antagonist.; assay type: functional; in short: as §1
[7] = (§2) Intrinsic activity was 100% of highest possible agonist.; assay type: functional; in short: as §1
[8] = as §2; assay type: functional; remark: listed apart in the source

Sequence of D(2) dopamine receptor (Rattus norvegicus, UniProt P61169) (P61169 whole entry): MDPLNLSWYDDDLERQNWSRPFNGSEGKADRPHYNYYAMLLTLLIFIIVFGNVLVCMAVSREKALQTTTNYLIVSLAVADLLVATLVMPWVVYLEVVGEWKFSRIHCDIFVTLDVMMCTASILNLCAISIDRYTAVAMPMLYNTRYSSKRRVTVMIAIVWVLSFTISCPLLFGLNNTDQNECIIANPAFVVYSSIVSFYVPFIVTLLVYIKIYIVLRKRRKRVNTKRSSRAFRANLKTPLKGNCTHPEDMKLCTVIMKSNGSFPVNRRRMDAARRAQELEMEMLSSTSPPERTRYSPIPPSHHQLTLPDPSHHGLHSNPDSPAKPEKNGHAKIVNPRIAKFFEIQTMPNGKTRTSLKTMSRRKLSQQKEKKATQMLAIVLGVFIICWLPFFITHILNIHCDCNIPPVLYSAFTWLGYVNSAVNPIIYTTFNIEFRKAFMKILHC

SMILES	Ki (D(2) dopamine receptor [1]) [nM]	Intrinsic activity (D(2) dopamine receptor [2])	Ki (D(2) dopamine receptor [3]) [nM]	also measured
C=CCN1CC[C@@H]2c3cccc(OC)c3CC[C@@H]21	> 1000			
C=CCN1CCC2c3cccc(O)c3CCC21 (racemic; 15c) [listing 1 of 2 here]		29%		
CCCN(CCC)[C@@H]1CCc2c(OC)cccc2[C@@H]1C	22	0	13	
C=CCN1CC[C@H]2c3cccc(OC)c3CC[C@H]21		0%		
CCCN1CC[C@H]2c3c(cccc3OC)CC[C@H]21 [listing 1 of 2 here]				Ki [4]: 0.2 nM
C=CCN1CC[C@H]2Cc3c(O)cccc3CC21 (single isomer, unassigned)	47	21%	235	
C=CCN1CC[C@H]2c3c(O)cccc3CC[C@H]21 (racemic)			153	Intrinsic activity (D(2) dopamine receptor [5]): 7%
CCCN1[C@@H](C)C[C@@H]2Cc3cccc(OC)c3C[C@@H]21		21%		Ki [4]: 11 nM
CCCN1CCC2Cc3c(O)cccc3CC21 (racemic)	296	61%	11	
C=CCN1CCC2Cc3c(cccc3OC)CC21 (racemic)	429			
CCCN1CC[C@H]2c3cccc(OC)c3CC[C@@H]21 (racemic)				Intrinsic activity [6]: 0%
C=CCN1CC[C@H]2c3c(cccc3OC)CC[C@H]21 [listing 1 of 2 here]			6.7	
CCCN1CC[C@@H]2Cc3c(cccc3OC)C[C@H]21		37%		
C=CCN1CCC2c3cccc(OC)c3CC[C@@H]21 (mixture of isomers)	99	0%		
CCCN1CC[C@H]2c3c(O)cccc3CC[C@H]21 (single isomer, unassigned) [listing 1 of 2 here]				Intrinsic activity (D(2) dopamine receptor [5]): 0%
C=CCN1CCC2c3c(O)cccc3CCC21 (racemic)	25	13%		
C=CCN1CCC2c3cccc(O)c3CCC21 (racemic; 14c) [listing 1 of 2 here]		44%		
CCCN1CC[C@H]2Cc3c(O)cccc3CC21 (single isomer, unassigned)	> 630	18%	917	
C=CCN1CCC2c3cccc(O)c3CCC21 (racemic; 14c) [listing 2 of 2 here]			4.1	

SMILES	Ki (D(2) dopamine receptor [1]) [nM]	Intrinsic activity (D(2) dopamine receptor [2])	Ki (D(2) dopamine receptor [3]) [nM]	also measured
C=CCN1CC[C@@H]2c3cccc(O)c3CC[C@@H]21	259	47%	59	
C=CCN1CC[C@H]2Cc3c(cccc3OC)CC21 (single isomer, unassigned)				Intrinsic activity [6]: 0%
CCCN1[C@H](C)C[C@@H]2Cc3cccc(OC)c3C[C@@H]21				Ki [4]: 384 nM
CCCN1CC[C@H]2c3c(O)cccc3CC[C@H]21 (single isomer, unassigned) [listing 2 of 2 here]			< 50	
C=CCN1CC[C@H]2c3c(cccc3OC)CC[C@H]21 [listing 2 of 2 here]		24%		
Cc1[nH]c2cccc3c2c1C[C@@H]1C3C[C@H](NC(=O)C(C)(C)C)CN1C (some centres undefined)		11%	3.1	
CCCN1CC[C@H]2c3c(cccc3OC)CC[C@H]21 (single isomer, unassigned)	> 1000			
CCCN[C@@H]1CCc2c(OC)cccc2[C@@H]1C	179	3%	14	
CCCN1CCC2c3cccc(O)c3CCC21 (racemic; 15a) [listing 1 of 2 here]		1%		
C=CCN1CC[C@H]2c3c(cccc3OC)CC[C@H]21 (single isomer, unassigned)		17%		
C=CCN1CC[C@H]2c3c(cccc3OC)CC[C@H]21 (racemic) [listing 1 of 2 here]			7	
CCCN1CCC2Cc3c(cccc3OC)C[C@H]21 (mixture of isomers)	877	100%	100	
C=CCN1CCC2Cc3c(cccc3OC)C[C@H]21 (mixture of isomers)	> 1000			Intrinsic activity [7]: 100%
C=CCN1CCC2c3c(cccc3OC)CCC21 (racemic)		0%	8.5	
CCCN1CCC2c3cccc(O)c3CCC21 (racemic; 14a) [listing 1 of 2 here]		28%		
CCCN1CCC2c3cccc(O)c3CCC21 (racemic; 15a) [listing 2 of 2 here]	> 1000		218	
CCCN(CCC)[C@@H]1Cc2cccc3ccc(=O)n(c23)C1 (racemic)	18.8	79%	3.5	
CCCN1C[C@H](CSC)C[C@@H]2c3cccc4[nH]cc(c34)C[C@H]21		66%		
C=CCN1CC[C@H]2c3c(cccc3OC)CC[C@H]21 (racemic) [listing 2 of 2 here]		15%		

SMILES	Ki (D(2) dopamine receptor [1]) [nM]	Intrinsic activity (D(2) dopamine receptor [2])	Ki (D(2) dopamine receptor [3]) [nM]	also measured
CCCN1CC[C@@H]2Cc3c(O)cccc3C[C@H]21		109%		
CCCN(CCC)[C@@H]1Cc2cccc3nc(S)n(c23)C1 (racemic)	39	100%	0.6	
C=CCN1CC[C@@H]2Cc3c(cccc3OC)C[C@H]21				Intrinsic activity [7]: 100%
CCCN1CCC2c3cccc(O)c3CCC21 (racemic; 14a) [listing 2 of 2 here]	33		93	
CCCN(CCC)[C@@H]1Cc2cccc3nc(O)n(c23)C1				Intrinsic activity [8]: 91
CCCN1CC[C@H]2c3c(cccc3OC)CC[C@H]21 (racemic)	> 1000			
Oc1cccc2c1CC[C@@H]1NCCC[C@@H]21 (racemic)	38	53	11	
C=CCN1CC[C@H]2c3cccc(O)c3CC[C@H]21	49	22%	108	
C=CCN1CCC2c3cccc(O)c3CCC21 (racemic; 15c) [listing 2 of 2 here]	198		75	
CCCN1C[C@H]2c3c(cccc3OC)CC[C@H]21 (racemic)	329			
CN1C[C@@H](NC(=O)C(C)(C)C)CC2c3cccc4[nH]c(Cl)c(c34)C[C@H]21 (some centres undefined)	0.47	0%	3.6	
CCCN(CCC)[C@@H]1Cc2cccc3c2N(CC(=O)N3)C1 (racemic)	28	70%		
C=CCN1CCC2c3cccc(OC)c3CC[C@H]21 (mixture of isomers)		0%		
CCCN1CCC2Cc3c(O)cccc3C[C@H]21 (mixture of isomers)	17	79%	2.4	
C=CCN1CCC2Cc3c(O)cccc3C[C@H]21 (mixture of isomers)	25	91%	1.4	
CCCN(CCC)[C@@H]1Cc2cccc3c2N(C1)C(=O)NC3 (racemic)	> 1000	30%	58	
CCCN1CC[C@H]2c3c(cccc3OC)CC[C@H]21 [listing 2 of 2 here]		37%		
C=CCN1CC[C@@H]2Cc3c(O)cccc3C[C@H]21		106%		
CCCN(CCC)[C@@H]1Cc2cccc3[nH]c(=O)n(c23)C1	5.4		1.7	
